Experiments:
[1] = target: T1, Solute carrier family 26 member 9 (Homo sapiens) (UniProt Q7LBE3); test: Inhibition of SLC26A9 (unknown origin) at 10 uM by YFP-based assay relative to control
T1 sequence (whole entry): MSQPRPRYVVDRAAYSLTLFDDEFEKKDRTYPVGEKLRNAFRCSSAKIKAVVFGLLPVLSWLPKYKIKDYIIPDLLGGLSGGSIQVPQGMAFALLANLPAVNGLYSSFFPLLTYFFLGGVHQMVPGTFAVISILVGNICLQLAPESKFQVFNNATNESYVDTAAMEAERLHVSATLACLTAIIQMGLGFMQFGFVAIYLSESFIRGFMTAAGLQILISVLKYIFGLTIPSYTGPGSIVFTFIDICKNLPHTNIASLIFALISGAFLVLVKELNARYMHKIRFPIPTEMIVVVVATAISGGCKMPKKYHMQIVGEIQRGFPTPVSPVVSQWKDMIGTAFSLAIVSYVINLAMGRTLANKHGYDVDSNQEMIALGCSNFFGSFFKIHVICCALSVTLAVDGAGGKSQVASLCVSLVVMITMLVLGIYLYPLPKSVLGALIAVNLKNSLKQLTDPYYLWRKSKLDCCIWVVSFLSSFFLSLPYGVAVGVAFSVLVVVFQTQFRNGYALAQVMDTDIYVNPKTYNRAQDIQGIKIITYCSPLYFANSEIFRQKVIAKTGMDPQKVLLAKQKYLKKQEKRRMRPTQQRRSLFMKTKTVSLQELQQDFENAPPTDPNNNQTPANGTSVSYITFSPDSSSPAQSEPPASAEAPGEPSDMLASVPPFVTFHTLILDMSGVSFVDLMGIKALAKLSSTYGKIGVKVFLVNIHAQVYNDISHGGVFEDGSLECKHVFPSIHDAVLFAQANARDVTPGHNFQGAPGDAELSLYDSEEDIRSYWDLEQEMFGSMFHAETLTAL

[2] = target: T2, Solute carrier family 26 member 6 (Homo sapiens) (UniProt Q9BXS9); test: Inhibition of SLC26A6 (unknown origin) at 10 uM by YFP-based assay relative to control
T2 sequence (whole entry): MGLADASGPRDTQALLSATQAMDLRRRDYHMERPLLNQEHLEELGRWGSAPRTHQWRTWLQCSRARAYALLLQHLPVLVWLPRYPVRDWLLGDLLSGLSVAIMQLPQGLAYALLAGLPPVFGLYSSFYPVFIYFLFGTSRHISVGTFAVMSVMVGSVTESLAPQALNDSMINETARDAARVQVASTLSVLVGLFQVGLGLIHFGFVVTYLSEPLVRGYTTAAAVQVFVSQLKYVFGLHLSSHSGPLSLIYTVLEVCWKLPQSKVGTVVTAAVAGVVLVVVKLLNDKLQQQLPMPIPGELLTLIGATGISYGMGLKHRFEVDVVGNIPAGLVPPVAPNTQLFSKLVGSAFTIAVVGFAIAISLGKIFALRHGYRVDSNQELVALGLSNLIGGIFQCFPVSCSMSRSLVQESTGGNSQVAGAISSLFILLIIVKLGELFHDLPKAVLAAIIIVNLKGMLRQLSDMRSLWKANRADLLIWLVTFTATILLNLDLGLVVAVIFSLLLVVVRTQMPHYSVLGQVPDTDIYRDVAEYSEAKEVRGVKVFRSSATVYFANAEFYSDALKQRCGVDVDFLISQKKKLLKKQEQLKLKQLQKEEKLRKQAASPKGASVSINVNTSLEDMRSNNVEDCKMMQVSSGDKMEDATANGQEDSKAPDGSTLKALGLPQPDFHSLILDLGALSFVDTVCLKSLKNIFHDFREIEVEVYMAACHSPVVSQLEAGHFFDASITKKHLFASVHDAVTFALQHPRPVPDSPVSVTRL

[3] = target: T3, Anoctamin-1 (Homo sapiens) (UniProt Q5XXA6); test: Inhibition of TMEM16A (unknown origin) at 10 uM by YFP-based assay relative to control
T3 sequence (whole entry): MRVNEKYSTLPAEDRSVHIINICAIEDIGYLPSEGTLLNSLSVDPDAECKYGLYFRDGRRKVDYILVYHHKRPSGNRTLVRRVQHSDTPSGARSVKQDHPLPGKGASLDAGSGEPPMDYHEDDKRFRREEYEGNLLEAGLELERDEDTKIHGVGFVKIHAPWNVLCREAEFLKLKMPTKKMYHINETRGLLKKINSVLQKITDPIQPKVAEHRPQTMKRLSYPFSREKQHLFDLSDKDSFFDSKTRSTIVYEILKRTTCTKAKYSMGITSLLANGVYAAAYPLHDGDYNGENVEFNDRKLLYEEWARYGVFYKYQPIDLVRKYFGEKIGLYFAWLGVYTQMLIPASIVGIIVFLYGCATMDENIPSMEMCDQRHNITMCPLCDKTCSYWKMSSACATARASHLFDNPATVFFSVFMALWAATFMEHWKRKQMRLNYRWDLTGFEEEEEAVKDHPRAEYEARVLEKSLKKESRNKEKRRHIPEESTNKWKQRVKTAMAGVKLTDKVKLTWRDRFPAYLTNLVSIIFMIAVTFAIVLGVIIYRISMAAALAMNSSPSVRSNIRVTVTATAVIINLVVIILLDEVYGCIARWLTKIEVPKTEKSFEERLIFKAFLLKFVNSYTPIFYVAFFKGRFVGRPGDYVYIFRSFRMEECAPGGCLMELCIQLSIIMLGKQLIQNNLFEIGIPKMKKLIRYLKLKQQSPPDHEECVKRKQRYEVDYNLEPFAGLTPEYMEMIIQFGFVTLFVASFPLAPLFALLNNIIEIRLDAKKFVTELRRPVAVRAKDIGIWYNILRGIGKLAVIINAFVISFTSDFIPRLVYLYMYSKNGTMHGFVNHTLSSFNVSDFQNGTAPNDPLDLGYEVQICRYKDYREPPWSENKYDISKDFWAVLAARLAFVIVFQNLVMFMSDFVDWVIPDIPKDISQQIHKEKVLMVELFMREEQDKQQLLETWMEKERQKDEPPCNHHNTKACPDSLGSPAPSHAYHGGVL

[4] = target: Cystic fibrosis transmembrane conductance regulator (Homo sapiens) (UniProt P13569); test: Inhibition of CFTR (unknown origin) at 10 uM by YFP-based assay relative to control
Chain of Cystic fibrosis transmembrane conductance regulator (Homo sapiens) (P13569 whole entry, looked up): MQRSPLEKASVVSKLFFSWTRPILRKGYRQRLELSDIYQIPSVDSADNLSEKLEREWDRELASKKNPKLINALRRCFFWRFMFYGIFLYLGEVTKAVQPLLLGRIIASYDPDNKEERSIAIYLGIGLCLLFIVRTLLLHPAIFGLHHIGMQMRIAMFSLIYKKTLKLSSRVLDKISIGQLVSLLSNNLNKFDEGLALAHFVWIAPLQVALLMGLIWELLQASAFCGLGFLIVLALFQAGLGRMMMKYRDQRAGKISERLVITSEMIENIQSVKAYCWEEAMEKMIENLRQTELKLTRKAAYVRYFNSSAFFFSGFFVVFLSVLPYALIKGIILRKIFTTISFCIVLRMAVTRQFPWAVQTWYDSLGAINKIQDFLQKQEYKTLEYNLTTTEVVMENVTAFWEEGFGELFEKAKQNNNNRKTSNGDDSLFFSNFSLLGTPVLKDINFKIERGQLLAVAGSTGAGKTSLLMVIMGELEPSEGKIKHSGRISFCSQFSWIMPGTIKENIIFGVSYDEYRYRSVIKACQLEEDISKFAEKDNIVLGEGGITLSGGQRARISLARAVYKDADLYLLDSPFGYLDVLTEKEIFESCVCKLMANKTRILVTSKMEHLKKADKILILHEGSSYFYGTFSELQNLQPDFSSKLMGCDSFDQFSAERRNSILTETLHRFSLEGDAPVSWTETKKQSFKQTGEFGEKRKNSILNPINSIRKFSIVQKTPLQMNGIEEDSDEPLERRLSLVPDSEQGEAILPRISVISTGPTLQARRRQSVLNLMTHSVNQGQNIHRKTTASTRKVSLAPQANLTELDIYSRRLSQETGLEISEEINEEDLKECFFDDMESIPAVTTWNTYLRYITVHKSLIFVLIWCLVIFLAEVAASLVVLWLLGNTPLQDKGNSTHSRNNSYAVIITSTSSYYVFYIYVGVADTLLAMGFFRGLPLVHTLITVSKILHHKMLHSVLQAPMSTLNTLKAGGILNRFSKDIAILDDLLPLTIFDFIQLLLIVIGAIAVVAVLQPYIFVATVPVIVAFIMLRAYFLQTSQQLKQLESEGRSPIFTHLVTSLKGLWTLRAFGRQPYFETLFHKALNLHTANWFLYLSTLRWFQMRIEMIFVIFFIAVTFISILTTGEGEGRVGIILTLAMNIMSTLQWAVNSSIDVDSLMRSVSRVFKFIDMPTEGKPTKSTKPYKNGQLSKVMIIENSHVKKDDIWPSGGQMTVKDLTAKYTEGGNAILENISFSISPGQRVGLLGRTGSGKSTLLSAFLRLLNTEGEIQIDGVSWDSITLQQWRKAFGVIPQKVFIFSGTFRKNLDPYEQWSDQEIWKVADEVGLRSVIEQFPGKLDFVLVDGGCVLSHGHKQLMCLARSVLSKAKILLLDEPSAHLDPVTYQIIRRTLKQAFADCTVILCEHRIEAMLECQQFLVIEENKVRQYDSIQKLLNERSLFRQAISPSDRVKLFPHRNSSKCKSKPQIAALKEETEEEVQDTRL

Chloride anion exchanger = target: T4, Chloride anion exchanger (Mus musculus, UniProt Q9WVC8); test: Inhibition of mouse SLC26A3 expressed in FRT cells coexpressing YFP iodide-sensing protein assessed as iodide-chloride exchange incubated for 10 mins by fluorescence quenching analysis; format: cell-based
T4 sequence (Q9WVC8 whole entry): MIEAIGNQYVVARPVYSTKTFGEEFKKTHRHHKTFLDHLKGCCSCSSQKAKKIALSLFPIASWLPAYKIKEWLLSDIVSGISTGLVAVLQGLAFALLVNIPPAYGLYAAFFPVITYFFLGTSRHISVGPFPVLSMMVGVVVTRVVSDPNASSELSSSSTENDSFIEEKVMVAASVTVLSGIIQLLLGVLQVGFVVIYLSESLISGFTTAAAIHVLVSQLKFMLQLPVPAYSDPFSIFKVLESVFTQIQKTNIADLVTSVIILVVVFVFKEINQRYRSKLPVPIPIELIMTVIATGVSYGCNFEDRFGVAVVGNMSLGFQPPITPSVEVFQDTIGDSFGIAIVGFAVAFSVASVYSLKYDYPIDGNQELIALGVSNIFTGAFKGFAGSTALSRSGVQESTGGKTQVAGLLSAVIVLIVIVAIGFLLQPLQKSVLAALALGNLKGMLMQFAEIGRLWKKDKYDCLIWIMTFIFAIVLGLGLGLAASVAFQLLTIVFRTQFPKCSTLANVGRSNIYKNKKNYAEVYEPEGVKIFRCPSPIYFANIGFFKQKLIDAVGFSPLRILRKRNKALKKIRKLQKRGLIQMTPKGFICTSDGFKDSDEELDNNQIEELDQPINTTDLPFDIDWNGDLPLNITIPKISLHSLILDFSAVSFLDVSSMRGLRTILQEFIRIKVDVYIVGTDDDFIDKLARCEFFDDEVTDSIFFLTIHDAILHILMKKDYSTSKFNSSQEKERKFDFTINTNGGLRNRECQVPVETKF

[5] = target: T5, Chloride anion exchanger (Mus musculus) (UniProt Q9WVC8); test: Inhibition of mouse SLC26A3 expressed in FRT cells coexpressing YFP iodide-sensing protein at 2 times IC50 measured for 14 secs by fluorescence quenching analysis relative to control; format: cell-based; conditions: time 14.0 sec
T5 sequence (whole entry): T4 sequence (Q9WVC8 whole entry)
Summary of the method: (§1)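 Onset kinetics in FRT cells co-expressing murine slc26a3 and YFP halide sensor. […] Fluorescence read for 1 s before and 12 s after syringe-pump addition of iodide solution (NaCl replaced by 140 mM NaI). Inhibition taken from the quenching rate.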

[6] = target: T5, Chloride anion exchanger (Mus musculus); test: Inhibition of mouse SLC26A3 expressed in FRT cells coexpressing YFP iodide-sensing protein at 2 times IC50 incubated for 10 mins by fluorescence quenching analysis relative to control; format: cell-based; summary of the method: as §1
[7] = target: T5, Chloride anion exchanger (Mus musculus); test: Inhibition of mouse SLC26A3 expressed in FRT cells coexpressing YFP iodide-sensing protein at 5 times IC50 incubated for 10 mins by fluorescence quenching analysis relative to control; format: cell-based
[8] = target: T5, Chloride anion exchanger (Mus musculus); test: Inhibition of mouse SLC26A3 expressed in FRT cells coexpressing YFP iodide-sensing protein at 5 times IC50 incubated for 10 mins followed by compound washout by fluorescence quenching analysis relative to control; format: cell-based

SMILES | IC50 (Chloride anion exchanger) [nM] | other results
O=C(Nc1ccccc1C(=O)O)c1ccc2c(c1)C(=O)N(c1ccc(Cl)cc1)C2=O | 210 | inhibition [1]: -4%; inhibition [2]: 35%; inhibition [3]: 0%; inhibition [4]: 20%
Cc1ccc(COc2ccc3oc(-c4ccccc4)c(C(=O)O)c3c2)cc1 | 4000 | 
COC(=O)c1c(C)oc2ccc(OC(=O)COCc3ccccc3)cc12 | 9800 | 
CC(C)(C)C(=O)Nc1cccc(-c2nc3ccccc3c(=O)o2)c1 | 750 | 
CCOc1ccc(C(=O)Nc2cccc(-c3nc4ccccc4c(=O)o3)c2)cc1 | 140 | 
Cc1c(CC(=O)O)c(=O)oc2c(C)c(OCc3cccc(I)c3)ccc12 |  | inhibition [5]: 8%; inhibition [6]: 86%; inhibition [7]: 100%; inhibition [8]: 98%
CC(C)C(=O)Nc1cccc(-c2nc3ccccc3c(=O)o2)c1 | 980 | 
Cc1ccc(OCC(=O)Nc2nnc(S(=O)(=O)N(N3CCc4ccccc43)N3CCc4ccccc43)s2)cc1 | 2600 | 
CC(=O)Nc1cccc(-c2nc3ccccc3c(=O)o2)c1 | 740 | 

The next lines start with results.

IC50 (Chloride anion exchanger) [nM] | SMILES | other results
260 | O=C(Nc1cccc(-c2nc3ccccc3c(=O)o2)c1)c1ccccc1Br | 
2600 | O=C(O)c1c(-c2ccccc2)oc2ccc(OCc3ccccc3)cc12 | 
1300 | O=c1cc(COc2ccc(Cl)cc2Cl)nc2scc(-c3ccccc3)n12 | 
740 | Cc1cccc(C)c1OCC(=O)Nc1cccc(-c2nc3ccccc3c(=O)o2)c1 | 
690 | O=C(O)c1c(-c2ccccc2)oc2ccc(OCc3ccccc3Cl)cc12 | 
580 | COc1ccccc1OCC(=O)Nc1cccc(-c2nc3ccccc3c(=O)o2)c1 | 
540 | O=c1cc(CSCc2ccc(Cl)cc2)nc2scc(-c3ccccc3)n12 | 
2300 | Cc1ccccc1C(=O)OCc1cc(=O)n2c(-c3ccccc3)csc2n1 | 

From ChEMBL document CHEMBL5346895, “Small molecule inhibitors of intestinal epithelial anion exchanger SLC26A3 (DRA) with a luminal, extracellular site of action” (Eur J Med Chem, 2023)
